Test results taken from ChEMBL document CHEMBL1136924 (J Med Chem, 2009).
Activity calls are given as the source filed them. The rule behind the calls is not given here.

Tests used:
[1] = molecular target: T1, 5-hydroxytryptamine receptor 3A (Rattus norvegicus, UniProt P35563); assay: Displacement of [3H]LY278584 from 5HT3 receptor in rat cortical homogenate
T1 sequence (P35563 whole entry): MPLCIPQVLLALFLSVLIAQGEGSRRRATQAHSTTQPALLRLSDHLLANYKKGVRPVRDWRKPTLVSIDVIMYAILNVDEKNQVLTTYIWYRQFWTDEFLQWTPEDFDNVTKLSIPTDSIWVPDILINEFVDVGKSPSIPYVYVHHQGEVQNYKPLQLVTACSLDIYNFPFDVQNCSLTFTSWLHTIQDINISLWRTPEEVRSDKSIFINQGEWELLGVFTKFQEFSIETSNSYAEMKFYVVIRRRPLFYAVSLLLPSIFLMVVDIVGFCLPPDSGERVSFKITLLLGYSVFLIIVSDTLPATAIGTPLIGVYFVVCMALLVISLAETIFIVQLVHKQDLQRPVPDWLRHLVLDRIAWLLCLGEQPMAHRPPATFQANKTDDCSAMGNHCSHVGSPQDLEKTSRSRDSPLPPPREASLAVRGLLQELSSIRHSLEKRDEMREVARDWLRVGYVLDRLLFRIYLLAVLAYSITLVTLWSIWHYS

[2] = molecular target: T2, 5-hydroxytryptamine receptor 3A (Cavia porcellus) (UniProt O70212); assay: Agonist activity at 5HT3 receptor in voltage-stimulated guinea pig left atrium assessed as positive inotropic potency at 100 uM; type: functional, tissue-based; conditions: Cardiac atrium
T2 sequence (whole entry): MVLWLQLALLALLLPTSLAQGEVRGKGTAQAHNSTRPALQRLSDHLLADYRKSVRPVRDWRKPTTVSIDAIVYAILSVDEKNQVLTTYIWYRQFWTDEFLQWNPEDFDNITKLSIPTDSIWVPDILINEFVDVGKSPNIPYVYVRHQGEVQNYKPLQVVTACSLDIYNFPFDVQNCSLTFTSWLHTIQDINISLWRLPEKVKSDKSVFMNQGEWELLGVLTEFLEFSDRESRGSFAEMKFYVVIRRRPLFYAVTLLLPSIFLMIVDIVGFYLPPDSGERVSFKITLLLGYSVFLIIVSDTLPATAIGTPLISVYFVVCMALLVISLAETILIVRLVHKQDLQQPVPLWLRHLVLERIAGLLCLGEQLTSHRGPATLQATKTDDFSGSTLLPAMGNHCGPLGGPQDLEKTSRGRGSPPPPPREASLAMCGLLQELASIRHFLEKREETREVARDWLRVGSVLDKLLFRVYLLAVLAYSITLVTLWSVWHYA
Procedure, shortened: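 Guinea pig left and right atria were hung in a 15 mL bath of PSS (pH 7.4, 95% O2-5% CO2, 35 °C) with ketanserin 1 µM. The right atrium beat spontaneously; the left was paced at 1 Hz. Cumulative doses (0.1-100 µM; DMSO ≤0.3%) were added after 45-60 min stabilization. Rate or isometric force was recorded. EC50 came from Probit analysis, n≥4. Intrinsic activity was taken relative to 5-HT.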

[3] = molecular target: 5-hydroxytryptamine receptor 2A (Rattus norvegicus, UniProt P14842); assay: Displacement of [3H]ketanserin from 5HT2A receptor in rat cortex
[4] = molecular target: Muscarinic acetylcholine receptor; assay: Displacement of [3H]QNB from muscarinic receptor in rat cortex
D(1A) dopamine receptor = D(1A) dopamine receptor (Rattus norvegicus, UniProt P18901); assay: Displacement of [3H]SCH-23390 from dopamine D1 receptor in rat striatum
[5] = molecular target: T3, Adrenergic receptor alpha-1 (Rattus norvegicus, UniProt P15823+P23944+P43140); assay: Displacement of [3H]prazosin from adrenergic alpha1 receptor in rat cortex
T3 sequence (P15823 whole entry): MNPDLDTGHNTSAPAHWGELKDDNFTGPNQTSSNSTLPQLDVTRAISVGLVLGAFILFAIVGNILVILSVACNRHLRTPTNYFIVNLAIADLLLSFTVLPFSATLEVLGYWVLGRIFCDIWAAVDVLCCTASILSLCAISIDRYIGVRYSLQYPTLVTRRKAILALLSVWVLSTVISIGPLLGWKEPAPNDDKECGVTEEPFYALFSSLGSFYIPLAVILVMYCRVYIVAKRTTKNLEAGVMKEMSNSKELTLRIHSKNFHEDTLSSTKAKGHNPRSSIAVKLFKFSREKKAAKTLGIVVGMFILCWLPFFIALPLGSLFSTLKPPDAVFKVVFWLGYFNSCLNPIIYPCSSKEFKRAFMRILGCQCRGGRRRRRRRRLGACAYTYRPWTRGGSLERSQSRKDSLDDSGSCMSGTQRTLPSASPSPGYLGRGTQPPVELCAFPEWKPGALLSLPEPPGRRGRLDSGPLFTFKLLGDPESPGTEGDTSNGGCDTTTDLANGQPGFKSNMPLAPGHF
T3 sequence (P23944 whole entry): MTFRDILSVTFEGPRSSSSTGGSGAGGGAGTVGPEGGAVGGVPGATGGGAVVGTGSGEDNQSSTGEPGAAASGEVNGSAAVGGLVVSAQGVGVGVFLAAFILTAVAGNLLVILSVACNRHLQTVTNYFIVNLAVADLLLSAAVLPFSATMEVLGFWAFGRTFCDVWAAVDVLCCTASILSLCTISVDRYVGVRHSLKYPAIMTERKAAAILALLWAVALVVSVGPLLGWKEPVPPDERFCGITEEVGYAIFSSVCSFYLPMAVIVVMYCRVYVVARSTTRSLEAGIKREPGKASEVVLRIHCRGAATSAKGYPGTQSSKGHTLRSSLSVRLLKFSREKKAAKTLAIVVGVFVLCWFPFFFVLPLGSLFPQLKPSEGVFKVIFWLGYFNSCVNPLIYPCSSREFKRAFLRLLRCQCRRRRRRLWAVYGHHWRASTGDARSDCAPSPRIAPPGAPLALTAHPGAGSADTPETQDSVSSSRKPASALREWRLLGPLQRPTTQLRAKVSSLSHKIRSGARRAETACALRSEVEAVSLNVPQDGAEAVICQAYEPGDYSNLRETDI
T3 sequence (P43140 whole entry): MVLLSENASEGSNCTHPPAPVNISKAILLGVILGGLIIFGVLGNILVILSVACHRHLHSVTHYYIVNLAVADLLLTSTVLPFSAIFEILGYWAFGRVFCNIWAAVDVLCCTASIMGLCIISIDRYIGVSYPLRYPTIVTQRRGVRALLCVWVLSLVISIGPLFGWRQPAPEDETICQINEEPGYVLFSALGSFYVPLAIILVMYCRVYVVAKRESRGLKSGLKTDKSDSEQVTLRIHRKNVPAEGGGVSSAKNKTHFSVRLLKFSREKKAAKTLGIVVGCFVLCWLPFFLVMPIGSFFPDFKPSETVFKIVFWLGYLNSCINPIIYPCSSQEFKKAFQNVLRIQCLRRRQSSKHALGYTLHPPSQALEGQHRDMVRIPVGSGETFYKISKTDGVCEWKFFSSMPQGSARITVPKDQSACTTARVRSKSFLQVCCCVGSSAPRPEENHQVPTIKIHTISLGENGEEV

Chain of D(1A) dopamine receptor (P18901 whole entry): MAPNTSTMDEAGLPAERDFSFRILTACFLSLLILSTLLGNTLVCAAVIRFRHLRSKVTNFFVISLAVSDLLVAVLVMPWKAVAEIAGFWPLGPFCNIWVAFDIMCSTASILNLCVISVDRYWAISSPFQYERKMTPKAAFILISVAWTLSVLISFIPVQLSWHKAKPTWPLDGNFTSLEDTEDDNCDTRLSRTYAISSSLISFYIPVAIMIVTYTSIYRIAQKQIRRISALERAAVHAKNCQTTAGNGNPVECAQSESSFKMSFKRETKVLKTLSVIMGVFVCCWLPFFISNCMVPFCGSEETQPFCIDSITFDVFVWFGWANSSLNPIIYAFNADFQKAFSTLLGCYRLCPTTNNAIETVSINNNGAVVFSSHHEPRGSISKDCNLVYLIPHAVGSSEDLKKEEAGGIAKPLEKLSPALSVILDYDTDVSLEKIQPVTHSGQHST
Chain of 5-hydroxytryptamine receptor 2A (P14842 whole entry): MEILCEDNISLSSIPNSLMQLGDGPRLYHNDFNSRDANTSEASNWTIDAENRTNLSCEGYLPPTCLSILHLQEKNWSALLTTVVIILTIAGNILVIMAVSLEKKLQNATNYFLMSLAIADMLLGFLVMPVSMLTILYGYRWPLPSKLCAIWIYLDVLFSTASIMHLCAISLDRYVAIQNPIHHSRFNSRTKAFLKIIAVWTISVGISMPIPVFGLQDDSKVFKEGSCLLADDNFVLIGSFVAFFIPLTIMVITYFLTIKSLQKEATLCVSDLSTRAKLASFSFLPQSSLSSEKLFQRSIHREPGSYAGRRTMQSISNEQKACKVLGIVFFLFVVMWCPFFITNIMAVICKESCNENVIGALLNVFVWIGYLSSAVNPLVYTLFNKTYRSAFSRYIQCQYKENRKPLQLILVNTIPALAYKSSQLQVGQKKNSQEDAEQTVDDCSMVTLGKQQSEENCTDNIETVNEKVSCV

Compound	Ki [1] [µM]	pD2 [2]	Ki [3] [µM]	Ki [4] [µM]	Ki (D(1A) dopamine receptor) [µM]	Ki [5] [µM]
N/C(CN1CCN(c2nc3cc(F)ccc3n3cccc23)CC1)=N\O	0.0008	inactive	> 10	> 10	> 10	> 10
N[C@@H](CN1CCN(c2nc3cc(F)ccc3n3cccc23)CC1)C(=O)O	0.0028	inactive	5.69	> 10	> 10	> 10
